Measurements collected from several papers.
Protocols differ between the studies behind these lines.

SMILES	target or system	test	system	setting	endpoint	value
O=C(NC(=S)Nc1ccccc1O)c1cccs1	Leishmania tropica	parasite growth, resazurin		promastigote	IC50	0.29 µM
C=CC(=O)NC1CCN(c2ncc3ncnc(Nc4ccc(Oc5ccc6c(c5)ncn6C)c(C)c4)c3n2)CC1	PANC-1	cell growth or viability			EC50	1.8 µM
Nc1ccc(/C=C/C(=O)N2CCc3c(oc4c(-c5ccc(F)cc5)cc(-c5ccc(C(=O)N6CCC(F)(F)CC6)nn5)cc34)C2)cn1	PANC-1	cell growth or viability, CCK-8		72 h	IC50	> 20 µM
O=C(NO)c1ccc(CNc2nc3cccc(-c4ccc5c(c4)OCO5)n3n2)cc1	SF-268	cell growth or viability, SRB			GI50	0.47 µM
Cc1c(C(N)=S)c(N)n(N)c(=O)c1C#N	Saccharomyces cerevisiae	microbial growth, well diffusion	ATCC9763	500 µg/mL	inhibition zone	18 mm
Nc1ccc(/C=C/C(=O)NCc2cc3cc(-c4ccc(C(=O)N5CCC(F)(F)CC5)cc4)cc(-c4ccc(F)cc4)c3o2)cn1	PANC-1	cell growth or viability, CCK-8		72 h	IC50	> 20 µM
O=C(NC(=S)Nc1ccccn1)c1ccco1	Leishmania tropica	parasite growth, resazurin		promastigote	IC50	0.94 µM
COc1ccc(Cc2[nH]/c(=N/C(=O)C34CC5CC(CC(C5)C3)C4)n(C)c2-c2ccc(OC(=O)c3ccccc3)c(OC)c2)cc1	Hepatitis B virus	viral replication, inhibitor	HePAD38		IC50	9.82 µM
CN(C)c1ccc(-c2c(C(N)=O)c(N)n(N)c(=O)c2C#N)cc1	Saccharomyces cerevisiae	microbial growth, well diffusion	ATCC9763	500 µg/mL	inhibition zone	13 mm
C=CC(=O)Nc1cc(Nc2nccc(-c3cn(C)c4ccccc34)n2)c(OC)cc1N(C)CCN(C)C	PANC-1	cell growth or viability, MTS		72 h	IC50	7.14 µM
CN(C)c1ccc(-c2c(C(N)=S)c(N)n(N)c(=O)c2C#N)cc1	Saccharomyces cerevisiae	microbial growth, well diffusion	ATCC9763	500 µg/mL	inhibition zone	14 mm
O=C(NC(=S)Nc1ccccc1O)c1ccco1	Leishmania tropica	parasite growth, resazurin		promastigote	IC50	4.19 µM
